Screens (PubChem)
Rin1 Abl inh = human Rin1-Abl interaction inhibition. P00519+Q13671. TR-FRET Rin1/Abl binding, biochemical. inhibition, % at 7.35 µM. 0.4% of 360,000 active. AID 588664; in the data active = inhibition above about 5%, passing the limit was not always enough
Target sequence (P00519 whole entry, looked up): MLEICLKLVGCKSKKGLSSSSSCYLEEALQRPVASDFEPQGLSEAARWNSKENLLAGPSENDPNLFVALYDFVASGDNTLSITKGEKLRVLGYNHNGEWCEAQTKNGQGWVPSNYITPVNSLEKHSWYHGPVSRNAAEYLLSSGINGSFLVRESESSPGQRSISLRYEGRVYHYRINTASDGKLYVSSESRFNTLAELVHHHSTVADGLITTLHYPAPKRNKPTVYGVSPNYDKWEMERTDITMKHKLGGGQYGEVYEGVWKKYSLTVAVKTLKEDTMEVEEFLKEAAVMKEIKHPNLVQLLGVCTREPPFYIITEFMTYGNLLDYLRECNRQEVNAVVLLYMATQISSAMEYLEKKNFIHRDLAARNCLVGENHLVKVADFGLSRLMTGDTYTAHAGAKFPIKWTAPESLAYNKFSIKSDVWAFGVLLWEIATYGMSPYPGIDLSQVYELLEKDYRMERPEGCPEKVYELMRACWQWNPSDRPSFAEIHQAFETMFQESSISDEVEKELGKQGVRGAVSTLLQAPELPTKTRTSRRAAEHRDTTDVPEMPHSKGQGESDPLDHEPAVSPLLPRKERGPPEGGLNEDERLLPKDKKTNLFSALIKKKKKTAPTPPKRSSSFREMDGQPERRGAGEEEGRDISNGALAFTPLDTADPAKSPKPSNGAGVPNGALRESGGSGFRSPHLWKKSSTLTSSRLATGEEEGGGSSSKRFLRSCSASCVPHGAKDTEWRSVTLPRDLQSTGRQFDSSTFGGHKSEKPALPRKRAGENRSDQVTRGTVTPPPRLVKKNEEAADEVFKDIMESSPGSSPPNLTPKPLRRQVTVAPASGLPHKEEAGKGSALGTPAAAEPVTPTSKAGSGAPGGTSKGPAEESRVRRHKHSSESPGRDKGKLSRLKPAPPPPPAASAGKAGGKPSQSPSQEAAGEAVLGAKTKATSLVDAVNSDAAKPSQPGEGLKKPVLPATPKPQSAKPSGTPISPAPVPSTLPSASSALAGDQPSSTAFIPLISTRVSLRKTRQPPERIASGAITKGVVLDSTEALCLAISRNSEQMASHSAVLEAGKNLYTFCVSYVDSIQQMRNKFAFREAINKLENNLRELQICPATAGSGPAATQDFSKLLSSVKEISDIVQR
Target sequence (Q13671 whole entry, looked up): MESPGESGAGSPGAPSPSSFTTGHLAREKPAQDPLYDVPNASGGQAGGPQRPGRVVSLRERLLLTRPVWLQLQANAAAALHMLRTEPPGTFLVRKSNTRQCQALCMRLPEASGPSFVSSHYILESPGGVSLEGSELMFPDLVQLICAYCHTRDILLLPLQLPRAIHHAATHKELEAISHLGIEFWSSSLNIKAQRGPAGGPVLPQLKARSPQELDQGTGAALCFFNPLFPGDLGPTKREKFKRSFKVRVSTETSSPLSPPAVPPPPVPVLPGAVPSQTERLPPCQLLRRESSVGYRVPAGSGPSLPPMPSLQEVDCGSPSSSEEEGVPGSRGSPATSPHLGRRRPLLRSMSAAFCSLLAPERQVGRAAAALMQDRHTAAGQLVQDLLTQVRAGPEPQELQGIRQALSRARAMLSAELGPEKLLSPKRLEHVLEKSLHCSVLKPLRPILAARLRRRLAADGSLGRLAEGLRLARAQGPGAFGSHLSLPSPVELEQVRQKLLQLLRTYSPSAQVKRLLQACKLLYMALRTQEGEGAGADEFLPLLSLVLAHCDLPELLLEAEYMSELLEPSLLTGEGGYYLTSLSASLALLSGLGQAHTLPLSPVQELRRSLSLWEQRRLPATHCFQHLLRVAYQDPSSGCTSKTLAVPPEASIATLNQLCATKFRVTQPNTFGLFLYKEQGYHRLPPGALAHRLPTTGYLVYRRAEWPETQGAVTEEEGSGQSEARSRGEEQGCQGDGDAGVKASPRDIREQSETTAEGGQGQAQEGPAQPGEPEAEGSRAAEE
SR-BI uptake up = enhances SR-BI lipid uptake from DiI-HDL | CHO ldlA[mSR-BI] cells, DiI-HDL uptake fluorescence, 3 h; 100 = double the neutral-control signal | activation, % at 12.5 µM | 0.096% of 320,000 active | AID 504775;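 active = mean replicate activation of at least 60% and every replicate at or above 60%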
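Assay system: LDL receptor-deficient CHO ldlA cells overexpressing murine SR-BI / Medium: BSA-supplemented, HEPES-buffered Ham's F12, pH 7.4 / Probe or stimulus: DiI-labelled HDL at 10 µg/mL final / Timing: compound with DiI-HDL co-incubation, 3 h at 37 °C / Technique: bottom-read cell fluorescence after medium removal, ex 550/em 595 nm / Measure: HDL uptake via cellular fluorescence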
SR-BI DiI inh = blocks mouse SR-BI lipid uptake from DiI-HDL; inhibition, % at 12.5 µM; Q61009; AID 488896; 0.96% of 320,000 active; ldlA[mSR-BI] CHO cells, DiI-HDL uptake fluorescence, 3 h;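 active = mean replicate inhibition of at least 70% and a set share of replicates each scoring 70 or more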
GRK2 inh = inhibitors of human GRK2 displacing RNA aptamer; 0.59% of 330,000 active; bead flow cytometry, FAM-aptamer displacement from GRK2; inhibition of aptamer binding, % at 10 µM; AID 488847;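 active = inhibition of aptamer binding above 40%, roughly 3 SD of noise, on plates passing a quality check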;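 also: median bead fluorescence of bound FAM aptamer so fluorescent compounds give negative values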
GRK2 CP1 = confirmation of human GRK2 inhibitors displacing RNA aptamer | bead-bound GRK2, FAM-aptamer displacement, flow cytometry | AID 504451 | 4% of 2,000 active | aptamer displacement, % at 10 µM | shares compounds with GRK2 inh;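 active = aptamer displacement above 40%, near three times the noise of non-fluorescent compounds, on plates passing quality checks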;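 also: negative values mostly reflect intrinsic compound fluorescence rather than true enhancement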
FAM quench CP1 = quenches fluorescent RNA aptamer, GRK2 hit artifact | shares compounds with GRK2 inh | Carboxyfluorescein RNA aptamer on beads, flow cytometry quenching; hits give low values | fluorescence response (% of DMSO), % at 10 µM | 2,000 tested, under 10 active;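 active = compounds that quench the bead-bound fluorescent RNA probe, cutting fluorescence to under half of the solvent control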;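 also: counterscreen run without GRK2 so only probe quenching by compound is measured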
GRK2 CP2 = human GRK2 inhibition confirmation, cherry pick 2. shares compounds with GRK2 inh. 360 tested, under 10 active. bead-bound GRK2, FAM-aptamer displacement, flow cytometry. inhibition of aptamer binding, % at 10 µM;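 active = inhibition of aptamer binding above 40%, about triple the noise seen with nonglowing compounds, on plates passing quality control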;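 also: negative values mostly come from compounds that fluoresce themselves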
FAM quench SP = counter-screen for GRK2 binding hits: quenchers of fluorescent RNA aptamer | shares compounds with GRK2 inh | carboxyfluorescein RNA aptamer beads, flow cytometry quenching; hits give low values | fluorescence response vs DMSO, % at 10 µM | 360 tested, under 10 active;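 active = response vs DMSO under 50%, meaning signal dropped by over half, treated as fluorescence quencher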;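 also: labelled aptamer on streptavidin beads without GRK2 as a quench counter-screen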
A number is an active result; 0 = inactive; - = no result shown. An excerpt weighted towards active compounds, which were near 1.9% of everything screened.

SMILES | Rin1 Abl inh | SR-BI uptake up | SR-BI DiI inh | GRK2 inh | GRK2 CP1 | FAM quench CP1 | others
COc1ccc(NS(=O)(=O)c2cccc(C(=O)N3CCN(S(=O)(=O)c4ccccc4)CC3)c2)cc1 | 0 | 0 | 0 | - | - | -
O=C(NCc1cccc(F)c1)c1[nH]c(C(F)(F)F)nc1-c1ccccc1 | 0 | - | - | - | - | -
O=C(NCC(F)(F)F)c1[nH]c(C(F)(F)F)nc1-c1ccccc1 | 0 | - | - | - | - | -
CCCn1c(SC(C)C(=O)NCC2CCCO2)nc2sc(CC)cc2c1=O (stereo not drawn) | 0 | 0 | 0 | 0 | - | -
O=C(Nn1cnnc1)c1ccc(Cl)cc1[N+](=O)[O-] | 0 | 0 | 0 | 93 | 0 | 0
O=C(Nc1cc([N+](=O)[O-])ccc1O)c1cccc(NC(=O)c2ccco2)c1 | 0 | 0 | 0 | 78.0 | 0 | 0
O=C(Cn1cnc([N+](=O)[O-])c1)c1ccc(Cl)cc1 | 0 | 0 | 0 | 0 | - | -
CCSC(=O)N1c2ccc(OC)cc2C=CC1C#N (stereo not drawn) | 0 | 0 | 0 | - | - | -
O=C(O)c1ccc2c(c1)C(=O)/C(=C\c1ccco1)C2=O | 0 | 0 | 0 | 58 | 0 | 0
COc1cccc(CN2CCN(Cc3cccc(Br)c3)CC2)c1OC | 0 | 0 | 0 | 55 | 0 | 0
COc1ccc(NS(=O)(=O)c2ccc(N3CCOCC3)c(NC(=O)c3ccc(F)cc3)c2)cc1 | 0 | 0 | 0 | 0 | - | -
COc1ccc(CCn2c(=O)[nH]c3cc(C(=O)N4CCN(c5ccccc5)CC4)ccc3c2=O)cc1OC | 0 | 0 | 0 | 0 | - | -
CC(OCC(O)CN1CCCCC1CCO)c1ccc(Cl)cc1 (stereo not drawn) | 0 | - | - | 75 | 0 | 0
CC(C)CNC(=O)c1cccc(NC(=O)c2ccco2)c1 | 0 | 0 | 0 | 0 | - | -
CCc1ccc(NC(=O)NNC(=O)c2cc3ccccc3cc2O)cc1 | 0 | 0 | 0 | 0 | - | -
CN1CCN(S(=O)(=O)NC[C@H]2O[C@@H](n3cnc4c(N)ncnc43)[C@H](O)[C@@H]2O)CC1 | 0 | 0 | 0 | 0 | - | -
Cn1c(-c2ccc(F)cc2)cnc1NCc1ccc(F)cc1F | 0 | 0 | 0 | - | - | -
Cc1ccc(C(C(=O)NC(C)(C)C)N(Cc2cccnc2)C(=O)C(=O)NC2CCCCC2)o1 (stereo not drawn) | 0 | 0 | 0 | 0 | - | -
COc1ccc(NC(=O)c2cc(S(=O)(=O)N3CCc4ccccc43)cn2C)c(OC)c1 | 0 | 0 | 0 | 0 | - | -
S=c1cn[nH]c2ccccc12 | 0 | 0 | 0 | - | - | -
O=C(C[n+]1cnn(CC(=O)c2ccc(Cl)cc2Cl)c1)c1ccc([N+](=O)[O-])cc1 | 0 | 0 | 0 | 59 | 0 | 0
Cc1cccc(C(=O)O/N=C(\N)c2ccc(Cl)cc2)c1 | 0 | 0 | 0 | 0 | 0 | 0
COc1ccccc1N(CCC#N)C(=O)COC(=O)CCC(=O)c1ccc(F)cc1 | 0 | 0 | 0 | 0 | - | -
Cc1oc(-c2cc(F)ccc2F)nc1CN1CCN(c2ncnc3ccccc23)CC1 | 0 | 0 | 0 | 0 | - | -
COc1cc(C(=O)Nc2c(C(=O)O)[nH]c3ccc(C)cc23)cc(OC)c1OC | 0 | 0 | 0 | 88 | 0 | 0
SMILES | Rin1 Abl inh | SR-BI uptake up | SR-BI DiI inh | GRK2 inh | GRK2 CP1 | FAM quench CP1 | others
O=C(CSc1nccc(=O)[nH]1)N1N=C2/C(=C/c3ccco3)CCCC2C1c1ccco1 (stereo not drawn) | 0 | 0 | 0 | 42 | 0 | 0
CSCCNC(=O)C1(C)CCN1C(=O)c1ccc(C(C)(C)C)cc1 (stereo not drawn) | 0 | - | - | - | - | -
CSC1=NC(=O)/C(=C/c2ccc(SC)cc2)S1 | 0 | 0 | 0 | 58 | 0 | 0
Cc1cccc(NC(=O)c2cccc(NC(=O)c3ccco3)c2)c1 | 0 | 0 | 0 | - | - | -
CCN(CC)S(=O)(=O)c1ccc(C(=O)NCc2ccc3c(c2)OCO3)cc1 | 0 | 0 | 0 | 0 | - | -
Cc1[nH][nH]c(=O)c1C(c1ccc(-c2cccc(C(=O)O)c2)o1)c1c(C)[nH][nH]c1=O | 0 | 0 | 0 | 42.0 | - | - | GRK2 CP2=0;FAM quench SP=0
COc1cc(OC)cc(C(=O)Nc2ncn[nH]2)c1 | 0 | 0 | 0 | 77.0 | 0 | 0
CC1CCCCN1C(=O)Cn1cc(C(=O)c2ccco2)c2ccccc21 (stereo not drawn) | 0 | 0 | 0 | 97 | 0 | 0
CCC(=O)c1c[nH]c(C(=O)N2CCOCC2)c1 | 0 | 0 | 0 | 100.0 | - | - | GRK2 CP2=0;FAM quench SP=0
COCCn1c(=O)[nH]c2cc(C(=O)Nc3ccc(OC)c(Cl)c3)ccc2c1=O | 0 | 0 | 0 | 57 | 0 | 0
COc1cc(OC)cc(C(=O)NC(=S)Nc2cccnc2)c1 | 0 | 0 | 0 | 0 | - | -
O=C(CSc1ccccc1)Nc1ccc(-c2nc3ccccc3[nH]2)cc1 | 0 | 0 | 0 | 100 | - | - | GRK2 CP2=0;FAM quench SP=0
O=C(NCc1ccccn1)C1CCN(Cc2cnn(-c3ccccc3)c2-n2cccc2)CC1 | 0 | 0 | 0 | 0 | 0 | 0
COc1cc(NC(=O)COc2ccccc2C)ccc1NC(=O)c1ccco1 | 0 | 0 | 0 | 51 | - | - | GRK2 CP2=0;FAM quench SP=0
OC[C@@H]1CN(Cc2cccs2)C[C@H](n2cnc3c(NCc4ccc(F)cc4)ncnc32)O1 | 0 | - | - | - | - | -
O=C(COc1cccc(C(F)(F)F)c1)NNC(=O)Cc1ccc(S(=O)(=O)N2CCOCC2)s1 | 0 | 0 | 0 | 0 | - | -
COc1ccc(-c2[nH]ncc2N=Nc2ccccc2)cc1 | 0 | 0 | 0 | 0 | - | -
CCOC(=O)c1sc2nc3c(SCC(=O)O)cc(C(=O)c4ccccc4O)cn3c(=O)c2c1C | 0 | - | - | 63.0 | 0 | 0
CN(C(=O)c1cccc(NC(=O)Cc2ccc(NC(=O)C3CCCN(C(=O)C4CC4)C3)cc2)c1)C1CCC1 (stereo not drawn) | 0 | 0 | 0 | - | - | -
O=C(NCc1ccccc1)c1cccc(NC(=O)c2ccco2)c1 | 0 | 0 | 0 | 0 | 0 | 0
CCN(C(=O)CSc1nnc(-c2cccc(Cl)c2)n1N)c1c(N)n(Cc2ccccc2)c(=O)[nH]c1=O | 0 | 0 | 0 | - | - | -
COC(=O)c1csc(-c2ccc(CO)o2)n1 | 0 | - | - | - | - | -
Cc1cc(OCC(=O)Nn2cnnc2)ccc1Br | 0 | 0 | 0 | 71 | 0 | 0
Cc1ccc(SCC(=O)Nc2cccc(S(=O)(=O)N3CCOCC3)c2)cc1C | 0 | 0 | 0 | 0 | - | -
